In ChEMBL document CHEMBL4732120, “Discovery of novel PARP/PI3K dual inhibitors with high efficiency against BRCA-proficient triple negative breast cancer” (Eur J Med Chem, 2021):
The source made the active and inactive calls. The rule behind the calls is not given here.

Tests used:
[1] = system: MDA-MB-468; experiment: Antitumor activity against human MDA-MB-468 cells xenografted in BALB/c mouse assessed as tumor growth inhibition at 50 mg/kg, ip administered every two days for 34 days relative to control; conditions: MDA-MB-468, ip, 816 h, read-out: TGI
[2] = system: MDA-MB-468; experiment: Inhibition of PARP1/PI3Kalpha in human MDA-MB-468 cells assessed as down regulation of BRCA1 mRNA expression at 2 uM by RT-PCR analysis
[3] = system: MDA-MB-468; experiment: Inhibition of PARP1/PI3Kalpha in human MDA-MB-468 cells assessed as down regulation of BRCA2 mRNA expression at 2 uM by RT-PCR analysis
[4] = system: MDA-MB-468; experiment: Induction of apoptosis in human MDA-MB-468 cells assessed as necrotic cells at 2 uM measured after 72 hrs by Annexin V-FITC/propidium iodide staining based flow cytometry (reference value: 0.13%); format: functional
[5] = system: MDA-MB-468; experiment: Induction of apoptosis in human MDA-MB-468 cells assessed as viable cells at 2 uM measured after 72 hrs by Annexin V-FITC/propidium iodide staining based flow cytometry (reference value: 95.2%); format: functional; conditions: read-out: Activity
[6] = system: MDA-MB-468; experiment: Induction of apoptosis in human MDA-MB-468 cells assessed as early apoptotic cells at 2 uM measured after 72 hrs by Annexin V-FITC/propidium iodide staining based flow cytometry (reference value: 3.88%); format: functional
[7] = molecular target: T1, Phosphatidylinositol 4,5-bisphosphate 3-kinase catalytic subunit alpha isoform (Homo sapiens, UniProt P42336); experiment: Inhibition of PI3Kalpha (unknown origin) at 100 nM relative to control
[8] = molecular target: T2, Poly [ADP-ribose] polymerase 1 (Homo sapiens, UniProt P09874); conditions: dose 10.0 nM
[9] = Solubility of compound at pH 7; format: physicochemical; conditions: buffer
[10] = molecular target: T2, Poly [ADP-ribose] polymerase 1; experiment: Inhibition of PARP1 (unknown origin)
In short: (§1)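 PARP-1 and PI3Kα enzyme inhibition. IC50 taken from dose-response curves and given as mean ± SD of three independent experiments.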

[11] = system: MDA-MB-468; experiment: Antiproliferative activity against human MDA-MB-468 cells measured after 7 days by Celltiter-glo assay; format: functional, cell-based; conditions: MDA-MB-468, 168 h
In short: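 MDA-MB-468 cells grown in RPMI1640 with 10% FBS at 37 °C, 5% CO2. Seeded the day before dosing, grown 12 h, then exposed to a range of concentrations for 7 days. Viability read by CellTiter-Glo luminescence after 10 min at room temperature. Inhibition % = (1 − (RLU cpd − blank)/(RLU DMSO − blank)) × 100. IC50 from nonlinear regression of normalized dose-response.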

[12] = molecular target: T1, Phosphatidylinositol 4,5-bisphosphate 3-kinase catalytic subunit alpha isoform; experiment: Inhibition of PI3Kalpha (unknown origin)
In short: as §1

[13] = system: MDA-MB-468; experiment: Inhibition of PARP1/PI3Kalpha in human MDA-MB-468 cells assessed as down regulation of BRCA2 mRNA expression at 1 uM by RT-PCR analysis
[14] = system: MDA-MB-468; experiment: Inhibition of PARP1/PI3Kalpha in human MDA-MB-468 cells assessed as down regulation of BRCA1 mRNA expression at 1 uM by RT-PCR analysis
[15] = Solubility of compound; format: physicochemical
[16] = system: MDA-MB-468; experiment: Induction of apoptosis in human MDA-MB-468 cells assessed as viable cells at 1 uM measured after 72 hrs by Annexin V-FITC/propidium iodide staining based flow cytometry (reference value: 95.2%); format: functional; conditions: read-out: Activity
[17] = system: MDA-MB-468; experiment: Antitumor activity against human MDA-MB-468 cells xenografted in BALB/c mouse assessed as tumor growth inhibition at 27.5 mg/kg, ip administered every two days for 34 days relative to control; conditions: MDA-MB-468, ip, 816 h, read-out: TGI
[18] = system: MDA-MB-468; experiment: Induction of apoptosis in human MDA-MB-468 cells assessed as late apoptotic cells at 1 uM measured after 72 hrs by Annexin V-FITC/propidium iodide staining based flow cytometry (reference value: 0.78%); format: functional
[19] = system: MDA-MB-468; experiment: Induction of apoptosis in human MDA-MB-468 cells assessed as early apoptotic cells at 1 uM measured after 72 hrs by Annexin V-FITC/propidium iodide staining based flow cytometry (reference value: 3.88%); format: functional
[20] = system: MDA-MB-468; experiment: Induction of apoptosis in human MDA-MB-468 cells assessed as necrotic cells at 1 uM measured after 72 hrs by Annexin V-FITC/propidium iodide staining based flow cytometry (reference value: 0.13%); format: functional

T1 sequence (P42336 whole entry, canonical isoform): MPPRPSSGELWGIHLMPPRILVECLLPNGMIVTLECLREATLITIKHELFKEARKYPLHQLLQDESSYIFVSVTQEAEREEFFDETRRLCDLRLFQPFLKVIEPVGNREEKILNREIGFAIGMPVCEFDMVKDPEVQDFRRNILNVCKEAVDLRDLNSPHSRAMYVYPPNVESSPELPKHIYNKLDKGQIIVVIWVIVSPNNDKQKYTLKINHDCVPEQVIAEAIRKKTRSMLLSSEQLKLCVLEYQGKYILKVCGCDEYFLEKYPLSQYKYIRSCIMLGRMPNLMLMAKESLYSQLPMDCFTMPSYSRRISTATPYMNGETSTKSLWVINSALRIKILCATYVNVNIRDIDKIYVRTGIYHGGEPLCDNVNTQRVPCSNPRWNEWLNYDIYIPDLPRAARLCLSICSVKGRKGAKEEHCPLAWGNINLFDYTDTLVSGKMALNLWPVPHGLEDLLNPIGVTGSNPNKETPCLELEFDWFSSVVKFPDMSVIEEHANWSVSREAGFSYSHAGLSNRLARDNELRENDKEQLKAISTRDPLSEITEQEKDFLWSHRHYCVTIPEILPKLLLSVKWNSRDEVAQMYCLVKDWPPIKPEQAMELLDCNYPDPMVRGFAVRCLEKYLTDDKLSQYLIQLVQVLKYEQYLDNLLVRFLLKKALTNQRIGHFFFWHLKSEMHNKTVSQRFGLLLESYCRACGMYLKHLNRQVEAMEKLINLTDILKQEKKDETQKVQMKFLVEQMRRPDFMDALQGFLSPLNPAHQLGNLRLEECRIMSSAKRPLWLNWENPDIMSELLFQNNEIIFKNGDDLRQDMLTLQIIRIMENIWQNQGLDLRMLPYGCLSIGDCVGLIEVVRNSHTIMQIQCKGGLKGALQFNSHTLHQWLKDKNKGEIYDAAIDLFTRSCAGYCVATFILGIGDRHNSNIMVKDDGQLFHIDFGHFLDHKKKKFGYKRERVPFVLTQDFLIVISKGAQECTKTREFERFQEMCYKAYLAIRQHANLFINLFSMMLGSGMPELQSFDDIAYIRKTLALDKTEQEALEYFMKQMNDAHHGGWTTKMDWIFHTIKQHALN
T2 sequence (P09874 whole entry): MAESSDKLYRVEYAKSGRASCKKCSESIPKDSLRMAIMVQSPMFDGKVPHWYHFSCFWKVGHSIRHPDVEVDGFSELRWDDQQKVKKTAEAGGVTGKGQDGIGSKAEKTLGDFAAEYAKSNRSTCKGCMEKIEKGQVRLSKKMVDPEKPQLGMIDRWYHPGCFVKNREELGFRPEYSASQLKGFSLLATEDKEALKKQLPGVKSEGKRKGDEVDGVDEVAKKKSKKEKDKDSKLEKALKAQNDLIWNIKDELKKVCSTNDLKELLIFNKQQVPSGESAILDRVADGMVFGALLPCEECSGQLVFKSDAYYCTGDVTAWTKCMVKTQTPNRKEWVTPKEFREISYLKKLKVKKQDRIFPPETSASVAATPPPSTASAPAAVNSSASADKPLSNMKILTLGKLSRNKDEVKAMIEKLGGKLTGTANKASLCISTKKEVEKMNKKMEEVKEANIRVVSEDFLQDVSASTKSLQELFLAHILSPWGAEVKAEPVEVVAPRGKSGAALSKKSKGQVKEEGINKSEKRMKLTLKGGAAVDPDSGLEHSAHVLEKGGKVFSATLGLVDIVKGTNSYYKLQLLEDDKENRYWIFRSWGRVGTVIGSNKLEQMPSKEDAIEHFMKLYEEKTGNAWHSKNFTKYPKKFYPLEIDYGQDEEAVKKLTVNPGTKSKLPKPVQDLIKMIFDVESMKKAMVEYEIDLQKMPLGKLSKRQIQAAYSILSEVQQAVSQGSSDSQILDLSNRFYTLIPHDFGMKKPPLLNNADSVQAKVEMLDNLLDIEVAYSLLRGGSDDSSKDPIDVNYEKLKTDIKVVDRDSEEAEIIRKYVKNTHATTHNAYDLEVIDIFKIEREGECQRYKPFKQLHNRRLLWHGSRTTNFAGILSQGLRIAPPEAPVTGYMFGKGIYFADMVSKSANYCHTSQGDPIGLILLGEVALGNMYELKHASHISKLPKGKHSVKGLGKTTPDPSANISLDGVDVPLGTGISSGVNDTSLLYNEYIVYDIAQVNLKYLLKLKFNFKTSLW

SMILES: O=C(c1cc(Cc2n[nH]c(=O)c3ccccc23)ccc1F)N1CCN(C(=O)C2CC2)CC1 [OLAPARIB]
- inhibition in vivo at 50 mg/kg [1]: 28.5%
- inhibition [2]: Active
- inhibition [3]: Active
- Activity [4]: 0.16%
- viability at 2 µM [5]: 91.5%
- Activity [6]: 6.6%

SMILES: NC(=O)c1cccc2cc(C(=O)N3CCN(c4cc(-c5cnc(N)nc5)nc(N5CCOCC5)n4)CC3)oc12
- inhibition [7]: 60%
- inhibition [8]: 85%

SMILES: Cl.NC(=O)c1cccc2cc(C(=O)N3CCN(c4nc(-c5cnc(N)cc5C(F)(F)F)nc(N5CCOCC5)n4)CC3)oc12
- solubility [9]: < 100 µg/mL

SMILES: NC(=O)c1cccc2cc(C(=O)N3CCN(c4nc(N5CCOCC5)nc(-n5c(C(F)F)nc6ccccc65)n4)CC3)oc12
- inhibition [7]: 29%
- inhibition [8]: 36%

SMILES: Cl.NC(=O)c1cccc2cc(C(=O)N3CCN(c4nc(-c5cnc(NC(=O)CN6CCOCC6)cc5C(F)(F)F)nc(N5CCOCC5)n4)CC3)oc12
- solubility [9]: > 10000 µg/mL

SMILES: NC(=O)c1cccc2cc(C(=O)N3CCN(c4nc(-c5ccc(N)c(F)c5)nc(N5CCOCC5)n4)CC3)oc12
- inhibition [7]: 5%
- inhibition [8]: 51%

SMILES: NC(=O)c1cccc2cc(C(=O)N3CCN(c4nc(-c5cnc(N)cc5C(F)(F)F)nc(N5CCOCC5)n4)CC3)oc12 [listing 1 of 2 here]
- IC50 [10]: 7.3 nM
- IC50 [11]: 4060 nM
- IC50 [12]: 39.6 nM

SMILES: NC(=O)c1cccc2cc(C(=O)N3CCN(c4cc(-n5c(C(F)F)nc6ccccc65)nc(N5CCOCC5)n4)CC3)oc12
- inhibition [7]: 26%
- inhibition [8]: 38%

SMILES: NC(=O)c1cccc2cc(C(=O)N3CCN(c4cc(-c5cnc(N)cc5C(F)(F)F)nc(N5CCOCC5)n4)CC3)oc12
- inhibition [7]: 80%
- inhibition [8]: 51%

SMILES: NC(=O)c1cccc2cc(C(=O)N3CCN(c4nc(-c5cnc(NC(=O)CN6CCOCC6)cc5C(F)(F)F)nc(N5CCOCC5)n4)CC3)oc12
- inhibition [13]: Active
- inhibition [14]: Active

SMILES: NC(=O)c1cccc2cc(C(=O)N3CCN(c4nc(-c5cnc(N)cc5C(F)(F)F)nc(N5CCOCC5)n4)CC3)oc12 [listing 2 of 2 here]
- inhibition [7]: 77%
- inhibition [8]: 60%

SMILES: NC(=O)c1cccc2cc(C(=O)N3CCN(c4nc(-c5ccc6[nH]ccc6c5)nc(N5CCOCC5)n4)CC3)oc12
- inhibition [7]: 8%
- inhibition [8]: 62%

SMILES: NC(=O)c1cccc2cc(C(=O)N3CCN(c4nc(-c5ccc(N)nc5)nc(N5CCOCC5)n4)CC3)oc12
- inhibition [7]: 79%
- IC50 [10]: 10.8 nM
- IC50 [12]: 119 nM
- inhibition [8]: 61%

SMILES: NC(=O)c1cccc2cc(C(=O)N3CCN(c4nc(-c5cnc(N)nc5)nc(N5CCOCC5)n4)CC3)oc12
- inhibition [7]: 86%
- IC50 [10]: 5.8 nM
- solubility [15]: Insoluble
- IC50 [12]: 6.3 nM
- inhibition [8]: 70%

SMILES: Nc1cc(C(F)(F)F)c(-c2cc(N3CCOCC3)nc(N3CCOCC3)n2)cn1 [BUPARLISIB]
- inhibition [7]: 82%
- viability at 1 µM [16]: 91.9%
- inhibition in vivo at 27.5 mg/kg [17]: 33.4%
- Activity [18]: 1.82%
- Activity [19]: 6.13%
- inhibition [13]: Active
- Activity [20]: 0.16%
- inhibition [14]: Active
